Test results: ChEMBL document CHEMBL4145562, “Bioactivity-Guided Isolation of Potential Antidiabetic and Antihyperlipidemic Compounds from Trigonella stellata” (J Nat Prod, 2018)
The source made the active and inactive calls. The rule behind the calls is not given here.

Assays:
Assay type in all cases: cell-based
[1] = target: T1, Peroxisome proliferator-activated receptor alpha (Homo sapiens) (UniProt Q07869); experiment: Agonist activity at PPARalpha (unknown origin) expressed in human HepG2 cells cotransfected with PPRE X3-tk at 1.45 ug/ml after 24 hrs by luciferase reporter gene assay relative to control
T1 sequence (whole entry): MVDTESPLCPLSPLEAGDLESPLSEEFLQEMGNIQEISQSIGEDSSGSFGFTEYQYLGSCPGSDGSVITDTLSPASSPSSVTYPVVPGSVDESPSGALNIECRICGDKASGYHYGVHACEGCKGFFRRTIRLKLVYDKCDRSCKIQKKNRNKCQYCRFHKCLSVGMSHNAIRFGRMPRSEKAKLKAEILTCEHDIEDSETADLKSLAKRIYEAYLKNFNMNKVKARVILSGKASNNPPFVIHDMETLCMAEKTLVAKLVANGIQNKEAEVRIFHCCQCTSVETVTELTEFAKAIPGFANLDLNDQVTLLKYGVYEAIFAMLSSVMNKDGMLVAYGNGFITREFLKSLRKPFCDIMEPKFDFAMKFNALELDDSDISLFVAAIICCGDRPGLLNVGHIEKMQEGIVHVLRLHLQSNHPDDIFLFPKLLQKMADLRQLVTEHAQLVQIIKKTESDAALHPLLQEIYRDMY
Summary of the method: (§1)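 HepG2 cells grown in DMEM with 10% FBS, penicillin and streptomycin, then electroporated (160 V, single 70 ms pulse) with pSG5-PPARα plus PPRE X3-tk-luc plasmids (25 μg/1.5 mL cell suspension). Cells were plated at 5 × 10^4/well and grown 24 h, then treated for 24 h and lysed. Luciferase activity was reported as fold induction over vehicle control.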

[2] = target: T1, Peroxisome proliferator-activated receptor alpha (Homo sapiens); experiment: Agonist activity at PPARalpha (unknown origin) expressed in human HepG2 cells cotransfected with PPRE X3-tk at 50 ug/ml after 24 hrs by luciferase reporter gene assay relative to control; summary of the method: as §1
[3] = target: T1, Peroxisome proliferator-activated receptor alpha (Homo sapiens); experiment: Agonist activity at PPARalpha (unknown origin) expressed in human HepG2 cells cotransfected with PPRE X3-tk at 25 ug/ml after 24 hrs by luciferase reporter gene assay relative to control; summary of the method: as §1
[4] = target: T1, Peroxisome proliferator-activated receptor alpha (Homo sapiens); experiment: Agonist activity at PPARalpha (unknown origin) expressed in human HepG2 cells cotransfected with PPRE X3-tk at 12.5 ug/ml after 24 hrs by luciferase reporter gene assay relative to control; summary of the method: as §1
[5] = target: T2, Peroxisome proliferator-activated receptor gamma (Homo sapiens) (UniProt P37231); experiment: Agonist activity at PPARgamma (unknown origin) expressed in human HepG2 cells cotransfected with PPREaP2-tk at 50 ug/ml after 24 hrs by luciferase reporter gene assay relative to control
T2 sequence (whole entry): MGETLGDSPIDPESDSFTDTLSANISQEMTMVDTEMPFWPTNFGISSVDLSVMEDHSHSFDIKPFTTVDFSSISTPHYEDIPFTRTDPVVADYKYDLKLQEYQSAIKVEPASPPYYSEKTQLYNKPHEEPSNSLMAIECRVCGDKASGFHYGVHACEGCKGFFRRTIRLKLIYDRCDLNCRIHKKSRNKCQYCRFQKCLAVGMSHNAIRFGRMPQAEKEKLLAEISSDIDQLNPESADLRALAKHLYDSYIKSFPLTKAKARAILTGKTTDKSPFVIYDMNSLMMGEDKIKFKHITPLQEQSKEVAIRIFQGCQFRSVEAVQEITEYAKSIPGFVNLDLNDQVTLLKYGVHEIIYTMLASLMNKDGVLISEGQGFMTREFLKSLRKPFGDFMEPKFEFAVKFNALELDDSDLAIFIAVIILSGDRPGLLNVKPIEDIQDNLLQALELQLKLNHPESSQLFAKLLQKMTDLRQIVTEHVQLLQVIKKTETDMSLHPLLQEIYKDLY
Summary of the method: (§2)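 Rat PPARγ (pCMV-rPPARγ) was co-electroporated with the pPPREaP2-tk-luc reporter (25 μg/1.5 mL cell suspension; 160 V, one 70 ms pulse) into HepG2 cells kept in DMEM/10% FBS with antibiotics. Cells were seeded at 5 × 10^4/well for 24 h, then exposed to samples for 24 h. Luciferase was read in lysates and expressed as fold induction relative to vehicle.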

[6] = target: T2, Peroxisome proliferator-activated receptor gamma (Homo sapiens); experiment: Agonist activity at PPARgamma (unknown origin) expressed in human HepG2 cells cotransfected with PPREaP2-tk at 25 ug/ml after 24 hrs by luciferase reporter gene assay relative to control; summary of the method: as §2
[7] = target: T2, Peroxisome proliferator-activated receptor gamma (Homo sapiens); experiment: Agonist activity at PPARgamma (unknown origin) expressed in human HepG2 cells cotransfected with PPREaP2-tk at 12.5 ug/ml after 24 hrs by luciferase reporter gene assay relative to control; summary of the method: as §2

SMILES	fold change (FC) [1]	Activity [2]	fold change (FC) [3]	fold change (FC) [4]	Activity [5]	Activity [6]	Activity [7]	Activity [3]	Activity [4]	fold change (FC) [5]	fold change (FC) [6]	fold change (FC) [7]	fold change (FC) [2]
CC(C)(Oc1ccc(C2CC2(Cl)Cl)cc1)C(=O)O (centres undefined)	2.2	–	–	–	–	–	–	–	–	–	–	–	–
COc1ccc2c(c1)OC(OC)C(c1ccc(O)cc1O)[C@H]2O (single isomer, unassigned)	–	inactive	2	1.93	inactive	inactive	inactive	–	–	–	–	–	–
C[C@@H]1O[C@@H](O[C@H]2[C@H](O[C@H]3[C@H](O[C@H]4CC[C@@]5(C)[C@@H](CC[C@]6(C)[C@@H]5CC=C5[C@@H]7CC(C)(C)C[C@@H](O)[C@]7(C)CC[C@]56C)[C@@]4(C)CO)O[C@H](C(=O)O)[C@@H](O)[C@@H]3O)O[C@H](CO)[C@H](O)[C@@H]2O)[C@H](O)[C@H](O)[C@H]1O	–	inactive	–	–	–	–	–	inactive	inactive	1.79	1.36	1.22	–
C[C@@H]1O[C@@H](Oc2cc(O)c3c(=O)c(O[C@@H]4O[C@@H](C)[C@H](O)[C@@H](O)[C@H]4O)c(-c4ccc(O)c(O)c4)oc3c2)[C@H](O)[C@H](O)[C@H]1O	–	inactive	–	–	inactive	inactive	inactive	inactive	inactive	–	–	–	–
O=c1cc(-c2ccc(O)cc2)oc2cc(O)ccc12	–	inactive	–	–	inactive	inactive	inactive	inactive	inactive	–	–	–	–
O=C(O)c1ccc(O)cc1	–	inactive	–	–	–	–	–	inactive	inactive	1.35	0.9	1	–
COc1ccc2c(c1)OC[C@H](c1ccc(O)cc1O)[C@H]2O	–	–	1.88	1.29	inactive	inactive	inactive	–	–	–	–	–	2.25
O=C(O)CCc1ccccc1O[C@@H]1O[C@H](CO)[C@@H](O)[C@H](O)[C@H]1O	–	inactive	–	–	inactive	inactive	inactive	inactive	inactive	–	–	–	–
COc1ccc2c(c1)OC[C@@H](c1ccc(O[C@@H]3O[C@H](CO)[C@@H](O)[C@H](O)[C@H]3O)cc1O)[C@@H]2O	–	–	1.32	1.14	–	–	–	–	–	1.74	1.36	1.22	1.67
